Sampled rows, rich in hits. Any-hit rate of the full collection: about 2.1%.
MEX-5 binding: MEX-5 zinc finger RNA-binding disruptors – biochemical, C. elegans, fluorescence polarization, MLPCN library, primary screen; activity score (negative = inhibition of binding), % at 10 µM; AID 1832, 2009; MEX-5/FITC-TCR2 RNA binding; hits give low values; Zinc finger protein mex-5 (Caenorhabditis elegans), Q9XUB2; hit rate 0.38% among 300,000;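 active means inhibition past about -25% in most replicates, and total fluorescence under double the plate's negative control median, limit read from the data; inconclusive means replicates evenly split on the limit, or fluorescence at least double controls; inactive means too little inhibition in most replicates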;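 further: 0% = DMSO and -100% = 5 µM competing unlabeled TCR2 RNA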
RanGTP-Impb inh: inhibitors of RanGTP-importin-beta interaction, primary screen, biochemical, FRET, CFP-Ran, YFP-importin-beta, homogeneous. Ran GTPase (GTP-bound) - importin-beta complex. AID 2216, 2009. inhibition, % (no concentration beside the values). cell-free CFP-Ran/YFP-importin-beta FRET ratio. hit rate 1.1% among 300,000;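 active means more than half of the replicate wells show a fall in the fluorescence ratio signal beyond about 16%, limit read from the data, passing the limit was not always enough; inconclusive means exactly half of the replicate wells pass the set limit; inactive means fewer than half of replicates pass the limit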;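 further: 0% = DMSO wells and 100% = Ran loaded with GDP instead of GTP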
Runt-SMMHC FRET: inhibitors of RUNX1 Runt–CBFb-SMMHC binding, primary screen, biochemical, FRET, Cerulean-Runt, Venus-CBFb-SMMHC, uHTS; hit rate 0.74% among 220,000; Runt-related transcription factor 1 (Homo sapiens) + Core-binding factor subunit beta …; inhibition, % at 20 µM; Cerulean-Runt/Venus-CBFb-SMMHC FRET ratio 530/480, 1 h;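 active means mean inhibition across duplicate retests at 20 µM reaching about 50%, limit read from the data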;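 further: 0% = DMSO wells and 100% = wells with excess untagged CBFb-SMMHC; inhibitors lower the FRET ratio by blocking Runt binding to CBFb-SMMHC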
Target sequence (Q01196 whole entry, looked up): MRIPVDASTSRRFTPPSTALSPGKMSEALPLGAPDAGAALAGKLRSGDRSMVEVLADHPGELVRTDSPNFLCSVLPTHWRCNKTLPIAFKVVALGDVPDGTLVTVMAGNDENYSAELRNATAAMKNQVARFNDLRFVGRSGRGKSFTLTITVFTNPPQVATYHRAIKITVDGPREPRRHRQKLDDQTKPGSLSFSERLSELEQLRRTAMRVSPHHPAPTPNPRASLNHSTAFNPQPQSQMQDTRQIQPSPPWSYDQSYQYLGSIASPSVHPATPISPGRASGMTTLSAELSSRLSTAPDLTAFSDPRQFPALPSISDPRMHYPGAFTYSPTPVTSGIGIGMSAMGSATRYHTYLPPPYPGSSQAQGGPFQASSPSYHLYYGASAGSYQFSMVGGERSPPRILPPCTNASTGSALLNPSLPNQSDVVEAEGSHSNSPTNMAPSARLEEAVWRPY
Target sequence (Q13951 whole entry, looked up): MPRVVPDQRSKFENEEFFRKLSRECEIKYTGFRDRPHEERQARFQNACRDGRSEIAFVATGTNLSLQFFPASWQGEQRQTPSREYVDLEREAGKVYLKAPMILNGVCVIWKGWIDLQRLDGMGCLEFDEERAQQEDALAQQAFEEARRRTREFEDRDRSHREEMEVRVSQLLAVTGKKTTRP
KLK7 zymogen act: proKLK7 zymogen activators, primary screen, biochemical, fluorescence intensity | AID 652039, 2013 | Kallikrein-7 (Homo sapiens), P49862 | activation, % at 7 µM | hit rate 0.9% among 370,000 | purified proKLK7, EDANS-DABCYL substrate fluorescence; 100% is mature enzyme control, 0% vehicle;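 active means activation above the mean of all tested compounds plus 3 SD, computed per campaign excluding outliers beyond control limits, cut at about 13% in these data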
Runt-CBFb FRET: inhibitors of RUNX1 Runt–CBFb binding, primary screen, biochemical, FRET, Cerulean-Runt, Venus-CBFb, uHTS; Runt-related transcription factor 1 (Homo sapiens) + Core-binding factor subunit beta …; Cerulean-Runt/Venus-CBFb FRET ratio 530/480, 1 h; inhibition, % at 20 µM; hit rate 0.46% among 220,000;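 active means inhibition over about 50% at 20 µM in the single-dose screen, limit read from the data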;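 further: 0% = DMSO wells and 100% = excess unlabeled CBFb competitor control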
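Measured by: fluorescence energy transfer, 422 nm excitation, 530/480 nm emission; Assay system: Cerulean-Runt domain; Medium: Tris pH 7.5 buffer with BSA; Measure: loss of energy transfer signal; Controls: 5 µM unlabeled CBFb as full-inhibition high control; Incubation: protein complex preformed 1 h, compound exposure 1 h, room temperature, dark.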
Active calls of the source: *.

Screening Cc1cc(Nc2cccc([N+](=O)[O-])c2)n2c(nc3ccccc32)c1C#N returned MEX-5 binding 0.0, RanGTP-Impb inh -1.2, Runt-SMMHC FRET -1.0, KLK7 zymogen act -1.4 and Runt-CBFb FRET 0.5.
For Nc1cccc2c1C(=O)N(C(=O)/C=C/c1cccc(Br)c1)C2=O the results were MEX-5 binding -1.4, RanGTP-Impb inh 34.0*, Runt-SMMHC FRET 83.7*, KLK7 zymogen act 6.5 and Runt-CBFb FRET -49.0.
For COC(=O)[C@]12C[C@H](CC(=O)N3CCC(c4ccccc4)CC3)C(=O)N(Cc3ccco3)C1=C[C@H](C1CCCC1)O[C@@H]2C the results were KLK7 zymogen act 0.3.
Screening CN(C)Cc1nc2c(c(=O)[nH]1)C1(CCCCC1)Cc1ccccc1-2 returned MEX-5 binding -1.2, RanGTP-Impb inh inconclusive, Runt-SMMHC FRET -1.2, KLK7 zymogen act 0.4 and Runt-CBFb FRET -0.7.
Screening COc1cc(NC(=O)c2ccc([N+](=O)[O-])cc2)c(OC)cc1NC(=O)CC(C)C returned MEX-5 binding 1.1, RanGTP-Impb inh 2.9, Runt-SMMHC FRET 1.5, KLK7 zymogen act -0.2 and Runt-CBFb FRET -3.2.
`CC1(C)CC(=O)C/C(=N/NC(=O)c2ccc(-c3ccccc3)cc2)C1` gave MEX-5 binding -2.2, RanGTP-Impb inh 24.3*, Runt-SMMHC FRET -5.4, KLK7 zymogen act -3.1 and Runt-CBFb FRET -1.3.
Screening COc1cccc(NC(=O)C2(C)CCN2C(=O)C2CCCCC2)c1 (configuration not stated) returned KLK7 zymogen act 0.2.
`CCCC1NC(=O)c2cccnc2-n2c1nc1ccc(C)cc1c2=O` (configuration not stated) gave KLK7 zymogen act -0.7.
For CC(=O)c1cc2ccccc2oc1=O the results were KLK7 zymogen act 0.5.
Cc1cc(N=Cc2c(O)n(-c3ccc4c(c3)OCO4)c(=O)c3ccccc23)ccn1 was read as MEX-5 binding -30.7*, RanGTP-Impb inh -1.5, Runt-SMMHC FRET 8.7, KLK7 zymogen act 10.3 and Runt-CBFb FRET 9.7.
For CC(=O)Nc1ccc(C(=O)COC(=O)CCc2ccccc2)c(F)c1 the results were KLK7 zymogen act -0.8.
For CC[C@]12c3[nH]c4cc(-c5ccco5)ccc4c3CCN1C(=O)[C@@H](CC(=O)NCc1cccc(C(F)(F)F)c1)C[C@@H]2C(=O)N1CCN(C(=O)C2CC2)CC1 the results were KLK7 zymogen act -3.8.
Screening CC(=O)N1[C@@H](CO)[C@@H](c2ccc(-c3cccc(F)c3)cc2)[C@@H]1CNCC1CCC1 returned KLK7 zymogen act 0.3.
For CCCCCN1C=CC=C/C1=C\C=C(C#N)C#N the results were MEX-5 binding -37.0*, RanGTP-Impb inh -0.6, Runt-SMMHC FRET -41.5, KLK7 zymogen act -0.1 and Runt-CBFb FRET -14.0.
O=C(O)CSc1cc(NS(=O)(=O)c2cccc([N+](=O)[O-])c2)c2ccccc2c1O was read as MEX-5 binding -66.1*, RanGTP-Impb inh 0.5, Runt-SMMHC FRET -3.6, KLK7 zymogen act -1.5 and Runt-CBFb FRET 15.4.
Screening Cc1ccc2nc3c(cc(C(=O)NC4CCCCC4)c(=N)n3C3CCCCC3)c(=O)n2c1 returned MEX-5 binding -7.3, RanGTP-Impb inh 182.0* and KLK7 zymogen act -21.2.
For CN1CCN(c2nc3ccccn3c(=O)c2/C=C(\C#N)S(=O)(=O)c2ccccc2)CC1 the results were MEX-5 binding -3.0, RanGTP-Impb inh 71.6*, Runt-SMMHC FRET 4.9, KLK7 zymogen act 3.0 and Runt-CBFb FRET 1.8.
c1ccc(CSc2cc3ccccc3[nH]2)cc1 was read as MEX-5 binding 0.7, RanGTP-Impb inh -1.9 and KLK7 zymogen act 0.8.
For O=[N+]([O-])c1ccc(S(=O)(=O)NCC2COc3ccccc3O2)cc1 (configuration not stated) the results were MEX-5 binding 1.1, RanGTP-Impb inh 186.9* and KLK7 zymogen act 0.3.
For O=Cc1c(N2CCN(CCO)CC2)nc2ccccn2c1=O the results were MEX-5 binding -8.1, RanGTP-Impb inh 78.9* and KLK7 zymogen act 2.2.
N#Cc1cc2c(nc1SCc1nc3ccccc3[nH]1)CCC2 was read as MEX-5 binding -0.8, RanGTP-Impb inh 1.9, Runt-SMMHC FRET 2.6 and Runt-CBFb FRET 4.1.
Screening CCOC(=O)C1=C(CC)OC(N)=C(C#N)C1c1ccc(OC)c(OC)c1OC (configuration not stated) returned MEX-5 binding -1.9, RanGTP-Impb inh 1.7, Runt-SMMHC FRET 5.9, KLK7 zymogen act 0.2 and Runt-CBFb FRET 2.5.
For Cc1c(CN2CCc3c([nH]c4ccccc34)C2CC(C)C)cnn1C (configuration not stated) the results were MEX-5 binding 1.0, RanGTP-Impb inh 34.6*, Runt-SMMHC FRET -2.0, KLK7 zymogen act 1.4 and Runt-CBFb FRET -0.1.
For Cc1cc(C(=O)N/N=C/c2c(CO)cnc(C)c2O)c2ccccc2n1 the results were MEX-5 binding -4.2, RanGTP-Impb inh 5.7 and KLK7 zymogen act -3.5.
Cc1ccc(NC(=O)CCS(=O)(=O)c2cc3c(cc2Cl)NC(=O)CO3)cc1 was read as MEX-5 binding -26.5*, RanGTP-Impb inh -12.2 and KLK7 zymogen act -0.3.
For O=C(O)c1cc(-c2ccc(/C=C3\NC(=O)N(c4ccccc4)C3=O)o2)ccc1Cl the results were MEX-5 binding -10.5, RanGTP-Impb inh 3.6, Runt-SMMHC FRET 82.5*, KLK7 zymogen act 1.1 and Runt-CBFb FRET 46.0.
For N=c1c(C(=O)NC2CCCCC2)cc2c(=O)n3ccccc3nc2n1Cc1cccnc1 the results were MEX-5 binding -34.9*, RanGTP-Impb inh active and KLK7 zymogen act 8.7.
Screening CCC(=O)NCCCNc1nc2c(C)cccc2cc1C#N returned MEX-5 binding -0.8, RanGTP-Impb inh 41.2*, Runt-SMMHC FRET 33.5, KLK7 zymogen act 2.3 and Runt-CBFb FRET 9.1.
CCCN(CCC)CC(O)Cn1c2ccccc2c2ccccc21 (configuration not stated) was read as MEX-5 binding 1.0, RanGTP-Impb inh inconclusive, Runt-SMMHC FRET -0.3, KLK7 zymogen act -0.3 and Runt-CBFb FRET 1.1.

Assay outcomes from PubChem.
